Test [1] concerns Penicillium oxalicum. Put plainly: Inhibition of Penicillium oxalicum CCF 1959 beta-N-acetylglucosaminidase at 2 mM.
Test [2] deals with T1, Early activation antigen CD69 (Homo sapiens, UniProt Q07108).
T1 sequence (Q07108 whole entry): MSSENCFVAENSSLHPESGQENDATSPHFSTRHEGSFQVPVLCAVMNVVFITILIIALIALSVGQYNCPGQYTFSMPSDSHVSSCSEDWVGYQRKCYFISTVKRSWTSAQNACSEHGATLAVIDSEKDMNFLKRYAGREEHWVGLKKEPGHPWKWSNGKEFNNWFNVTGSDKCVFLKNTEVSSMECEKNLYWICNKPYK
The test is described as follows: Binding affinity to rhodamine-labeled human CD69 receptor after 2 hrs by fluorescence assay. The essentials:
(§1)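 Competitive displacement assay: the compound's ability to displace a high-affinity receptor ligand was measured on rat NKR-P1A and human CD69 activating receptors. Affinity was expressed relative to free N-acetyl-D-glucosamine as the reference ligand.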

Test [3] deals with Penicillium pittii. The test is described as follows: Inhibition of Penicillium pittii CCF 2277 beta-N-acetylglucosaminidase at 2 mM.
Test [4] concerns the target T2, Killer cell lectin-like receptor subfamily B member 1A (Rattus norvegicus, UniProt P27471).
T2 sequence (P27471 whole entry): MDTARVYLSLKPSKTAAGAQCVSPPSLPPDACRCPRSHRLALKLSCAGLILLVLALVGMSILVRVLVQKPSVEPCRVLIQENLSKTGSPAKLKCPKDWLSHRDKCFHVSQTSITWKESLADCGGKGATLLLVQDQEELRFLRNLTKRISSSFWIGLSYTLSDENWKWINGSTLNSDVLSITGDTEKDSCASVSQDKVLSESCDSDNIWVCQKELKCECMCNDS
The test is described as follows: Binding affinity to fluorescein-labeled rat NKR-P1A after 2 hrs by fluorescence assay. The essentials: as §1

For test [5], the system named is Talaromyces flavus. Put plainly: Inhibition of Talaromyces flavus CCF 2686 beta-N-acetylglucosaminidase at 2 mM.
Test [6] relates to Aspergillus oryzae. The test is described as follows: Inhibition of Aspergillus oryzae CCF 1066 beta-N-acetylglucosaminidase at 2 mM.
The test system of test [7] is Prunus dulcis. Put plainly: Inhibition of sweet almond beta-glucosidase at 1 mM.
Test [8] has as its system Saccharomyces cerevisiae. Put plainly: Inhibition of yeast alpha-glucosidase at 1 mM.
Test [9] deals with Alpha-galactosidase (Coffea arabica) (UniProt Q42656). The test is described as follows: Inhibition of green coffee bean alpha-galactosidase at 1 mM.
The target of test [10] is Beta-galactosidase (Escherichia coli) (UniProt Q8VNN2). The test is described as follows: Inhibition of Escherichia coli beta-galactosidase at 1 mM.
Test [11] addresses T3, Beta-galactosidase (Aspergillus oryzae) (UniProt Q2U7N3).
T3 sequence (whole entry): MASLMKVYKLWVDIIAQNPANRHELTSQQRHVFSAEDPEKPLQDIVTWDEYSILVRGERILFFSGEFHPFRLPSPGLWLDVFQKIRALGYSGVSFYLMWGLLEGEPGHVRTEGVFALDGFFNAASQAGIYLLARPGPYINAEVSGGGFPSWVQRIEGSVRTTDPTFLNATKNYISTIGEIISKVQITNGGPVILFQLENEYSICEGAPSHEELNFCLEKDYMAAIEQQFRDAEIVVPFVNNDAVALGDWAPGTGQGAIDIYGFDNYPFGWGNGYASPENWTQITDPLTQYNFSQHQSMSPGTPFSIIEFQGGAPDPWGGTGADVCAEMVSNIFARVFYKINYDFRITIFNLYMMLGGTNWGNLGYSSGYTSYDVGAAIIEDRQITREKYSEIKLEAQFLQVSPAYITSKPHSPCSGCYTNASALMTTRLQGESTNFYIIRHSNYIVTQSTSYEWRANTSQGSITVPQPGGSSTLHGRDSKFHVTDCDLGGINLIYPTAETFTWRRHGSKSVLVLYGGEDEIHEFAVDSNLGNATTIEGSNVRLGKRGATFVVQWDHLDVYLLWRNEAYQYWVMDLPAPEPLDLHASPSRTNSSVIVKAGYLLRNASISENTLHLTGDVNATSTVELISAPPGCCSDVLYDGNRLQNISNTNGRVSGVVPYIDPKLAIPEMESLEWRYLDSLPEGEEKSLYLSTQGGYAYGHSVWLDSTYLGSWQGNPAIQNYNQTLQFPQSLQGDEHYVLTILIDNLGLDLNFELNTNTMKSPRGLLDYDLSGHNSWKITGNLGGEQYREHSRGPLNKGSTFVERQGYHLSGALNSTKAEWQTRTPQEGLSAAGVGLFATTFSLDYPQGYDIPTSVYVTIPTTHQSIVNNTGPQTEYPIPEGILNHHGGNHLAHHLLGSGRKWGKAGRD
The test is described as follows: Inhibition of Aspergillus oryzae beta-galactosidase at 1 mM.

In test [12] the target is Beta-galactosidase (Escherichia coli, UniProt Q8VNN2). The test is described as follows: Inhibition of Escherichia coli beta-galactosidase.

One may read the pIC50 as −log10 of the IC50, conventionally taken in molar units. Higher therefore signals a small IC50. Broadly, the pKi is the Ki on a negative log10 scale, so that one unit is a factor of ten. High values mean a low Ki, low ones a high Ki.

pIC50, pKi: −log10 of the molar value. Calls of active or inactive are those of the source. No cut-off for these calls is given here.

Beta-galactosidase (Escherichia coli), sequence (Q8VNN2 whole entry, looked up): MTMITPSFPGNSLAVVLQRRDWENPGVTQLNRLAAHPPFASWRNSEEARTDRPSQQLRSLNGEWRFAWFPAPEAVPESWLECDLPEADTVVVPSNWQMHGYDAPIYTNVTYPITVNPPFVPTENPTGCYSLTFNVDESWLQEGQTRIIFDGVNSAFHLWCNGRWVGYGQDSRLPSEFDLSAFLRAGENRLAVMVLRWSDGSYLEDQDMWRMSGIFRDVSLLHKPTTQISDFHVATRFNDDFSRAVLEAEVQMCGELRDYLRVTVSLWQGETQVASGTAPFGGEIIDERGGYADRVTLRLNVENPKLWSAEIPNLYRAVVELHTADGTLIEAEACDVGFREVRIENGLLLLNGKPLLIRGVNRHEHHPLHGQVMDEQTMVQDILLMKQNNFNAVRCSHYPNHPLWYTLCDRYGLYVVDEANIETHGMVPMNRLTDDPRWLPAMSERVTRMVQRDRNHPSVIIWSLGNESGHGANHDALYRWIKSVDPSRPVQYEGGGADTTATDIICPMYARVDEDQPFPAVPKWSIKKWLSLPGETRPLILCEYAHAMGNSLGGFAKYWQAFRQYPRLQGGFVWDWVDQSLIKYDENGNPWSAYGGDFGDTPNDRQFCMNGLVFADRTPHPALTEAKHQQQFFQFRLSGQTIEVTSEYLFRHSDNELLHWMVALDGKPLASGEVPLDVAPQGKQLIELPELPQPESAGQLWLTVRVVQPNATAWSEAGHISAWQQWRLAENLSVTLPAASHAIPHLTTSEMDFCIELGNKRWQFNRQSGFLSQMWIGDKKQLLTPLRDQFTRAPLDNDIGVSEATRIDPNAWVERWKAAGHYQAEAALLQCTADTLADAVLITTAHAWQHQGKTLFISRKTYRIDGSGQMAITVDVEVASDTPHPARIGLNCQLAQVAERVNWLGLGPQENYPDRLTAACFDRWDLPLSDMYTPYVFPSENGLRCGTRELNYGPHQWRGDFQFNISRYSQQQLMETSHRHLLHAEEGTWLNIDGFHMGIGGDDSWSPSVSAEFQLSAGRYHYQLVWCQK
Beta-galactosidase, sequence (Q8VNN2 whole entry): as the sequence (Q8VNN2 whole entry, looked up) above
Alpha-galactosidase (Coffea arabica), sequence (Q42656 16-378 limits assumed): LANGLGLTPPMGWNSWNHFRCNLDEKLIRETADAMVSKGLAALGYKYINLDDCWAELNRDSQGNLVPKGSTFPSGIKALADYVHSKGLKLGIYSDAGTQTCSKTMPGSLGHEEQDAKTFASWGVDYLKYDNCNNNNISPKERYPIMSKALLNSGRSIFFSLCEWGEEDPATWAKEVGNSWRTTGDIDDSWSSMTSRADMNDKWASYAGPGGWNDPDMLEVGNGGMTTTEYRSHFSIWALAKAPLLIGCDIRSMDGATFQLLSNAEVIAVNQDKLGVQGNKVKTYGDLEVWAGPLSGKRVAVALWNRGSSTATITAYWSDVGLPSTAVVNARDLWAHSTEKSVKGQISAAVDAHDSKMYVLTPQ

For the compound `CC(=O)N[C@@H]1[C@@H](O)[C@H](O)[C@@H](CO)O[C@H]1n1ccnn1`, the inhibition entry in test [1], in [3], in test [5] and in test [6] was “inactive” each time. Besides, the negative logarithm of the IC50 (pIC50) in test [2] was 5.40; in test [4] it was 7.20.

With `OC[C@H]1O[C@@H](n2ccnn2)[C@H](O)[C@@H](O)[C@@H]1O`, the inhibition result in test [7] is “inactive”.

Consider `OC[C@H]1O[C@H](n2ccnn2)[C@H](O)[C@@H](O)[C@@H]1O`, for which the inhibition entry in test [8] is “inactive”.

`OC[C@H]1O[C@H](n2ccnn2)[C@H](O)[C@@H](O)[C@H]1O`: the inhibition entry in test [9] is “inactive”.

As for `OC[C@H]1O[C@@H](n2ccnn2)[C@H](O)[C@@H](O)[C@H]1O`, the inhibition result in test [10] and in test [11] was “inactive” in each case.

Turning to `CC(=O)N[C@@H]1[C@@H](O)[C@H](O)[C@@H](CO)O[C@H]1O` [N-ACETYLGLUCOSAMINE], the pIC50 is 3.90 in test [2] and 5.70 in [4].

Compound `OC[C@H]1O[C@@H](n2cc(-c3ccccc3)nn2)[C@H](O)[C@@H](O)[C@@H]1O` gave a negative logarithm of the Ki (pKi) in test [12] of 3.48.

(Values after ChEMBL document CHEMBL1177763, “Synthesis and biological activity of glycosyl-1H-1,2,3-triazoles” (Bioorg Med Chem Lett, 2010).)
